In ChEMBL document CHEMBL2331185, “Structures and cytotoxic evaluation of new and known acyclic Ene-Ynes from an American Samoa Petrosia sp. Sponge” (J Nat Prod, 2013):

Assays:
A2058 [1] = test: Selectivity index, ratio of IC50 for human IMR90 cells to IC50 for human A2058 cells; assay type: functional
Summary of the method: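 SI calculated from the relative IC50 response of quiescent IMR-90 fibroblasts versus A2058 melanoma cells. IMR-90 IC50 comes from the 96 h low-serum quiescent assay; A2058 IC50 comes from the 96 h continuous-exposure proliferating assay. Both read by CellTiter-Glo.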

[2] = Cytotoxicity against human H460 cells after 96 hrs by CellTiter-Glo luminescent assay; assay type: functional, cell-based; conditions: NCI-H460, 96 h
Summary of the method: (§1)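 Tumour cells grown in 96-well plates without or with continuous test compound for 96 h. Growth measured by CellTiter-Glo luminescence. IC50 is the concentration inhibiting growth by 50% relative to untreated cells. Two separate replicate experiments.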

IMR-90 = test: Cytotoxicity against human IMR90 cells after 96 hrs by CellTiter-Glo luminescent assay; assay type: cell-based; conditions: IMR-90, 96 h
Summary of the method: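 Fibroblasts grown 4 days to confluency in MEM with 10% FBS, L-glutamine and penicillin/streptomycin. After washing, cells were held 3 more days in MEM with 0.1% FBS to reach quiescence. Compound added, then incubation 96 h at 37°C. Viability measured as cellular ATP by CellTiter-Glo.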

[3] = Cytotoxicity against human H522-T1 cells after 96 hrs by CellTiter-Glo luminescent assay; assay type: functional, cell-based; conditions: H522-T1, 96 h; summary of the method: as §1
A2058 [4] = test: Cytotoxicity against human A2058 cells after 96 hrs by CellTiter-Glo luminescent assay; assay type: functional, cell-based; conditions: A2058, 96 h; summary of the method: as §1

SMILES | Ratio IC50 (A2058 [1]) | IC50 [2] [nM] | IC50 (IMR-90) [nM] | IC50 [3] [nM] | IC50 (A2058 [4]) [nM]
C#C[C@H](O)/C=C/CCCCCCCCCC#CCCCCCCCCCCCC/C=C\C#CC(=O)O | 0.1 | 7300 | 400 | 8400 | 6400
C#C[C@H](O)/C=C/CCCCCCCC#C/C=C\CCCCCCCCCCCC/C=C\C#CC(=O)O | 0.1 | 3100 | 300 | 4600 | 3800
C#C[C@H](O)/C=C/CCCCCCCCCCC/C=C/C(O)CCCCCCCCC/C=C\C#CC(=O)O (stereo partly drawn) | 0 | > 10000 | 200 | > 10000 | 8100
C#CC(O)/C=C/CCCCCCCCC/C=C\CCCCCCCCCCCC(O)C#CC#CCO (stereo not drawn) | 1 | 400 | 400 | 800 | 400
C#CC(O)/C=C/CCCCCCCC#C/C=C\CCCCCCCCCCCC(O)C#CC#CCO (stereo not drawn) | 0.8 | 1000 | 300 | 600 | 400
C#CC(O)/C=C/CCCCCCCC#C/C=C\CCCCCCCCCCCCCC(O)C#CC#CCO (stereo not drawn) | 0.6 | 700 | 500 | 1100 | 800
C#CC(O)/C=C/CCCCCCCCCCCC#CCCCCCCCCCCCC(O)C#CC#CCO (stereo not drawn) | 1.2 | 1200 | 1600 | 2700 | 1300
C#CC(O)/C=C/CCCCCCCCCC(O)CCCCCCCCCCCC(O)C#CC#CCO (stereo not drawn) | – | 800 | – | 1200 | 800
CC[C@]1(O)C[C@@H]2CN(CCc3c([nH]c4ccccc34)[C@@](C(=O)OC)(c3cc4c(cc3OC)N(C)[C@H]3[C@@](O)(C(=O)OC)[C@H](OC(C)=O)[C@]5(CC)C=CCN6CC[C@]43[C@@H]65)C2)C1 [VINBLASTINE] | >250 | 2 | > 1000 | 9 | 4
